Experiment [1] can be described thus: Induction of IL8 secretion in human CD161+ CD3+ NKT cells at 10 ug/ml after 18 hrs relative to basal level. Type of experiment: functional. The essentials:
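Human Vα24i NKT cell lines were expanded for 10 days on irradiated (3,000 rad) autologous immature DCs with 10 units/ml IL-2. The cells (1 × 10^5) were cocultured with 5 × 10^4 irradiated immature CD14+ DCs plus glycolipid at 10 μg/ml. Supernatants were collected at 18 h and read on a 22-plex Luminex bead panel. Triplicates, mean ± SD.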

The subject of a further experiment is 4T1. Nature of the experiment: Antitumor activity in mouse 4T1 cells xenografted BALB/c mouse assessed as suppression of tumor growth at 2 ug, iv. The experiment is classed as functional, cell-based. The essentials: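 BALB/c mice (n = 6) were inoculated s.c. with 4T1 breast cancer cells. From day 3 they were treated i.v. with glycolipid or vehicle twice weekly for 4 weeks. Tumor volume was recorded every 3 days for 1 month, and survival was monitored up to 54 days.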

The subject of experiment [2] is Mus musculus. The experiment can be described thus: Induction of IL12p40 secretion in BALB/c mouse serum at 2 ug, iv after 18 hrs relative to control. Type of experiment: functional. The essentials: (§1)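 BALB/c mice received an i.v. injection of 100 μl of glycolipid diluted to 20 μg/ml in saline from DMSO stock, with 1% DMSO as vehicle. Serum cytokines/chemokines were measured at 2 and 18 h after injection.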

For experiment [3], the system named is Mus musculus. The experiment can be described thus: Induction of MIPbeta secretion in BALB/c mouse serum at 2 ug, iv after 2 hrs relative to control. The experiment is classed as functional. The essentials:
as §1

In experiment [4] the test system is Mus musculus. The experiment can be described thus: Induction of IL3 secretion in BALB/c mouse serum at 2 ug, iv after 2 hrs relative to control. Type of experiment: functional. The essentials:
as §1

The test system of experiment [5] is Mus musculus. Nature of the experiment: Induction of IL4 secretion in BALB/c mouse serum at 2 ug, iv after 2 hrs relative to control. The experiment is classed as functional. The essentials: as §1
Experiment [6] relates to Mus musculus. Nature of the experiment: Induction of IL13 secretion in BALB/c mouse serum at 2 ug, iv after 2 hrs relative to control. Type of experiment: functional. The essentials: as §1
Experiment [7] in a line: Promotion of maturation of human dendritic cells assessed as increase in CD40 expression at 3 ug/ml after 48 hrs. Type of experiment: functional, cell-based. Conditions: Dendritic cell. The essentials: (§2)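 Immature DCs were derived from leukopak CD14+ cells by 2 days in 300 units/ml GM-CSF plus 100 units/ml IL-4. DCs (2 × 10^6) were incubated with glycolipid at 3 μg/ml or vehicle for 48 h. Surface CD40, CD80, CD83, CD86 and HLA-DR were measured by flow cytometry as mean fluorescence intensity.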

The nature of experiment [8]: Promotion of maturation of human dendritic cells assessed as increase in CD80 expression at 3 ug/ml after 48 hrs. Type of experiment: functional, cell-based. Conditions: Dendritic cell. The essentials: as §2
Experiment [9] is described as follows: Promotion of maturation of human dendritic cells assessed as increase in CD83 expression at 3 ug/ml after 48 hrs. The experiment is classed as functional, cell-based. Conditions: Dendritic cell. The essentials:
as §2

Experiment [10] can be described thus: Promotion of maturation of human dendritic cells assessed as increase in CD86 expression at 3 ug/ml after 48 hrs. The experiment is classed as functional, cell-based. Particulars: Dendritic cell. The essentials: as §2
The nature of experiment [11]: Promotion of maturation of human dendritic cells assessed as increase in HLA-DR expression at 3 ug/ml after 48 hrs. Type of experiment: functional, cell-based. Particulars: Dendritic cell. The essentials:
as §2

Experiment [12] has as its system HeLa. Nature of the experiment: Activation of TCR in human HeLa cells overexpressing CD1d assessed as increase in ERK1/2 phosphorylation. The experiment is classed as cell-based. The essentials:
(§3)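 Human HeLa, HeLa-CD1d or autologous immature DCs were loaded with glycolipid at 10 μg/ml, or DMSO, for 2 h. Then 3 × 10^5 naïve CD161+/CD3+ NKT cells were added; these were bead-isolated and kept in 100 units/ml IL-2. After 5–10 min the cells were washed and lysed at 4°C. Phospho-CD3ε, ERK1/2 (Thr-185/Tyr-187) and CREB (Ser-133) were read by Luminex bead assay as median fluorescence normalized to total protein, expressed as fold over 1% DMSO.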

For experiment [13], the system named is HeLa. The experiment can be described thus: Activation of TCR in human HeLa cells overexpressing CD1d assessed as increase in CREB phosphorylation. Type of experiment: cell-based. The essentials:
as §3

Experiment [14] has as its system Mus musculus. The experiment can be described thus: Activation of natural killer cells in BALB/c mouse at 2 ug, iv after 72 hrs by flow cytometry. Type of experiment: functional, organism-based. The essentials: (§4)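 BALB/c mice (n = 4/group) were given 100 μl of glycolipid at 20 μg/ml in saline i.v., or 100 μl of 1% DMSO. Spleens were harvested after 72 h and splenocyte subsets counted by flow cytometry: mature DCs as CD11c+/CD80+/CD86+, activated NK as U5A2-13Ag+/CD3−/CD69+, activated NKT as U5A2-13Ag+/CD3+/CD69+. Assays were run in duplicate, mean ± SD.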

The test system of experiment [15] is Mus musculus. Nature of the experiment: Activation of NKT cells in BALB/c mouse at 2 ug, iv after 72 hrs by flow cytometry. The experiment is classed as functional, organism-based. The essentials: as §4
The next experiment deals with NKT. Nature of the experiment: Stimulation of cell expansion of human invariant CD161+/ Valpha24+/ CD56+/ CD3+ NKT cells by flow cytometry method. Type of experiment: functional, cell-based. The essentials:
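CD56+ NK/NKT mixtures (2 × 10^6) were isolated from human leukopaks with anti-CD56 microbeads. They were cocultured with 4 × 10^5 autologous immature CD14+ DCs pulsed with glycolipid at 3 μg/ml, or with 0.3% DMSO, on day 2 for 18 h. Suspension cells were then transferred and kept in 100 units/ml IL-2 with fresh medium every 3 days. On day 9, CD161+/Vα24TCR+ cells were gated by flow cytometry and total Vα24i NKT cells counted. Triplicates, mean ± SD.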

Experiment [16] has as its system Mus musculus. Nature of the experiment: Activation of B cells in BALB/c mouse at 2 ug, iv after 72 hrs by flow cytometry. Type of experiment: functional, organism-based.

The source made the active and inactive calls. The rule behind the calls is not given here.

With `CCCCCCCCCCCCCCCCCCCCCCCCCC(=O)N[C@@H](CO[C@H]1O[C@H](CO)[C@H](O)[C@H](O)[C@H]1O)[C@H](O)[C@H](O)CCc1ccccc1`, the Activity in experiment [1] is on record as 3; with Mus musculus [2], 3.5; in the experiment on Mus musculus [3], 5.3; with Mus musculus [4], 38.8; with Mus musculus [5], 115; in the experiment on Mus musculus [6], 12.6. For the same compound, the Activity was found to be 6.6 in the experiment on HeLa [12] and 41 with HeLa [13]. Besides, the outcome (with 4T1; in [7]; in [8]; in experiment [9]; in experiment [10]; in experiment [11]) was Active. In addition, the result in the experiment with Mus musculus [14] and in the experiment with Mus musculus [15] was Active.
For `CCCCCCCCCCCCCCCCCCCCCCCCCC(=O)N[C@@H](CO[C@H]1O[C@H](CO)[C@H](O)[C@H](O)[C@H]1O)[C@H](O)[C@H](O)CCCCCCCCCCCCCC` [RGI-7000], the Activity was 1.7 in experiment [1]; 2.8 in the experiment with Mus musculus [2]; 3.6 in the experiment with Mus musculus [3]; 3 in the experiment on Mus musculus [4]; 240 in the experiment on Mus musculus [5]; 15.1 in the experiment on Mus musculus [6]. The Activity with HeLa [12] worked out at 6.6; with HeLa [13], 32. The outcome in the experiment with 4T1, in the experiment with NKT and in the experiment with Mus musculus [16] was Active.

The record behind these values is ChEMBL document CHEMBL1145518, “Potent immune-modulating and anticancer effects of NKT cell stimulatory glycolipids” (2007).
